Active and inactive are the calls of the source. No cut-off for these calls is given here.

We go through 2 compounds from ChEMBL document CHEMBL4020830, “Design, Synthesis, and Evaluation of a Novel Series of Indole Sulfonamide Peroxisome Proliferator Activated Receptor (PPAR) α/γ/δ Triple Activators: Discovery of Lanifibranor, a New Antifibrotic Clinical Candidate” (J Med Chem, 2018).

The target of experiment [1] is T1, Peroxisome proliferator-activated receptor alpha (Mus musculus, UniProt P23204).
T1 sequence (P23204 whole entry): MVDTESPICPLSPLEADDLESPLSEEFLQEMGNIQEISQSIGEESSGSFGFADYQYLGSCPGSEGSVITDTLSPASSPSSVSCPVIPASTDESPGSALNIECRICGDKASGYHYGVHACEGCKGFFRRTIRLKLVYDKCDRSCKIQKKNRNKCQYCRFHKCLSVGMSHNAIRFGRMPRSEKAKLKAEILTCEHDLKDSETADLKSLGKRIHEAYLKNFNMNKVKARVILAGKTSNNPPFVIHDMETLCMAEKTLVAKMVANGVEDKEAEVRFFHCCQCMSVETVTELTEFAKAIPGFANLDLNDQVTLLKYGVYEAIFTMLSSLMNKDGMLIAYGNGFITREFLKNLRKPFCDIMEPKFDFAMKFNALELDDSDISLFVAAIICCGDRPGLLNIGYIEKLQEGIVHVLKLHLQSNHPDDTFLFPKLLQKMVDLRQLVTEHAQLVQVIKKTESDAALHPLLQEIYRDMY
The experiment in a line: Transactivation of mouse GAL4-fused PPARalpha LBD expressed in African green monkey COS7 cells co-expressing 5Gal4 pGL3 TK Luc after overnight incubation by luciferase reporter gene assay. It counts as cell-based. The method in brief:
(§1)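 Cell-based Gal-4 transactivation assay in COS-7 cells transfected with PPARα, PPARδ or PPARγ ligand-binding domain. EC50 and Emax were derived, with Emax as maximum activation in percent of control. EC50s are means of at least two independent experiments performed in triplicate.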
A general note: A reporter such as luciferase makes a cellular process visible.

Experiment [2] deals with T2, Peroxisome proliferator-activated receptor alpha (Mus musculus) (UniProt P23204).
T2 sequence (whole entry): T1 sequence (P23204 whole entry)
Description: Transactivation of mouse GAL4-fused PPARalpha LBD expressed in African green monkey COS7 cells co-expressing 5Gal4 pGL3 TK Luc after overnight incubation by luciferase reporter gene assay relative to fenofibric acid. It counts as cell-based. The method in brief:
as §1

Experiment [3] addresses T3, Peroxisome proliferator-activated receptor delta (Mus musculus) (UniProt P35396).
T3 sequence (whole entry): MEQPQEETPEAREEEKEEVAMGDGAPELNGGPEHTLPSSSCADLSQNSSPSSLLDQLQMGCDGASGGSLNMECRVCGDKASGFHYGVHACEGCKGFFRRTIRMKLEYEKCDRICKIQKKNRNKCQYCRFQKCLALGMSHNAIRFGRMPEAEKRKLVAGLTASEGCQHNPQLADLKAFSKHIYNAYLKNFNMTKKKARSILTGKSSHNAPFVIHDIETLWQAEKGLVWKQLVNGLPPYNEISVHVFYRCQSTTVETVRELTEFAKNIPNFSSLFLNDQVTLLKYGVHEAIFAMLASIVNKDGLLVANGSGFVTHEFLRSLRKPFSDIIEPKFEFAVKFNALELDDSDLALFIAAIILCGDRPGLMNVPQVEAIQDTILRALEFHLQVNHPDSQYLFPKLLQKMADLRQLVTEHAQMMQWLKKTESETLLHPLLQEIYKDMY
Description: Transactivation of mouse GAL4-fused PPARdelta LBD expressed in African green monkey COS7 cells co-expressing 5Gal4 pGL3 TK Luc after overnight incubation by luciferase reporter gene assay relative to GW501516. It counts as cell-based. The method in brief: as §1

For experiment [4], the system named is Mus musculus. The experiment in a line: Increase in plasma adiponctin level in C57Bl6/J mouse model of CCl4-induced liver fibrosis at 3 to 30 mg/kg, po qd for 3 weeks. It counts as functional, organism-based. In outline:
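CCl4-induced liver fibrosis mice were dosed orally once daily at 3, 10 or 30 mg/kg for 3 weeks. Controls were CCl4-vehicle, vehicle oil and saline-injected groups. Liver collagen was scored by picrosirius red staining of histological sections. Plasma triglycerides and adiponectin were also measured. Analysis was one-way ANOVA with Dunnett's test.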

In experiment [5] the target is T4, Peroxisome proliferator-activated receptor gamma (Homo sapiens, UniProt P37231).
T4 sequence (P37231 whole entry): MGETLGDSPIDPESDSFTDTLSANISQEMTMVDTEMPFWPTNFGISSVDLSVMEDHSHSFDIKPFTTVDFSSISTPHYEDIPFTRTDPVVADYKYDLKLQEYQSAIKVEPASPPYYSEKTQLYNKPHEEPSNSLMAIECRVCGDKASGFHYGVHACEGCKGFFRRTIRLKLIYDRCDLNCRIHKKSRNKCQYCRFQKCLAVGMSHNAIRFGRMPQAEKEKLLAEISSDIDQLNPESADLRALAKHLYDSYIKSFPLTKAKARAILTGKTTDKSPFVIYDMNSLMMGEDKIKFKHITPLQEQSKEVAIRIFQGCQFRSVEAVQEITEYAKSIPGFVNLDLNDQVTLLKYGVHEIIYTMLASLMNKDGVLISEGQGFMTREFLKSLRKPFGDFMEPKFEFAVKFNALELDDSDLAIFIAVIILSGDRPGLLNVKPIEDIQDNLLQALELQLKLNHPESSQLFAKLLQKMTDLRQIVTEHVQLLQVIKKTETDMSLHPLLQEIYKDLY
Description: Transactivation of recombinant GST-tagged PPARgamma (unknown origin) expressed in Escherichia coli assessed as N-terminal biotin-labeled LCOR (39 to 63 residues) co-activator recruitment by TR-FRET assay. Background: In TR-FRET formats the signal depends on donor and acceptor labels being close together.

The target of experiment [6] is T4, Peroxisome proliferator-activated receptor gamma.
The target is the same in experiment [7]. This is another data set of the same source.
The target is the same in experiment [8]. The source holds these as a separate data set.
Experiment [9] shares this target. The source holds these as a separate data set.
The test system of experiment [10] is Mus musculus. The experiment in a line: Antidiabetic activity in C57BL/Ks mouse model of diabetic dyslipidemia assessed as decrease in plasma glucose level at 10 mg/kg, po qd administered via gavage for 10 days measured 4 hrs post last dose. In kind it is functional, organism-based. In outline: (§2)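 Homozygous male C57BL/Ks-db (db/db) mice were gavaged once daily at 10 or 30 mg/kg, for 5 or 10 days. Retro-orbital blood was drawn before treatment and 4 h after the last gavage. Glucose and triglycerides were measured in serum. Results are expressed as % variation on the final day versus the control group. Analysis was one-way ANOVA with Dunnett's test.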

Experiment [11] deals with Mus musculus. The experiment in a line: Hypolipidemic activity in C57BL/Ks mouse model of diabetic dyslipidemia assessed as decrease in plasma triglyceride level at 10 mg/kg, po qd administered via gavage for 10 days measured 4 hrs post last dose. It counts as functional, organism-based. In outline: as §2
Experiment [12] concerns Mus musculus. Description: Hypolipidemic activity in C57BL/Ks mouse model of diabetic dyslipidemia assessed as decrease in plasma triglyceride level at 30 mg/kg, po qd administered via gavage for 10 days measured 4 hrs post last dose. It counts as functional, organism-based. In outline:
as §2

Regarding `O=C(O)CCCc1cc2cc(Cl)ccc2n1S(=O)(=O)c1ccc2ncsc2c1` [LANIFIBRANOR], the EC50 in [1] was determined as 0.366 µM; in experiment [5] it was 0.727 µM; in [6] it was 4.1 µM; in [7] it was 1.48 µM; in experiment [8], 1.92 µM; in experiment [9], 3.27 µM. In addition, the Emax in experiment [2] is 72%; in experiment [3], 131%. Moreover, the outcome with Mus musculus [4] was Active.
Consider `O=C(O)CCc1cc2cc(Cl)ccc2n1S(=O)(=O)c1ccccc1`, for which the result in the experiment with Mus musculus [10] and in the experiment with Mus musculus [11] was inactive. Besides, in the experiment on Mus musculus [12], the outcome was Active.

The term EC50 denotes the concentration giving half of the maximal effect.
